Measurements published in ChEMBL document CHEMBL4270544, “Design, synthesis and biological evaluation of a novel tubulin inhibitor 7a3 targeting the colchicine binding site” (Eur J Med Chem, 2018).
Activity calls are given as the source filed them. The calls are words filed in the database; no cut-off is given here.

What was measured:
Mus musculus [1] = test: Toxicity in Balb/c mouse xenografted with human SKOV3 cells assessed as pathological changes in spleen at 50 mg/kg, ip administered every two days for three times by hematoxylin and eosin staining based assay; format: organism-based; details: in vivo
Outline: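 Six-week-old Balb/c nude mice received subcutaneous SK-OV-3 cells in the back. At ~200 mm3 tumour size they were randomized to vehicle or drug groups, six per group. Drug was given in 5% (v/v) DMSO/olive oil, intraperitoneally, every two days for three doses. Heart, liver, spleen, lung and kidney were collected and examined by H&E staining.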

Mus musculus [2] = test: Toxicity in Balb/c mouse xenografted with human SKOV3 cells assessed as pathological changes in kidney at 50 mg/kg, ip administered every two days for three times by hematoxylin and eosin staining based assay; format: organism-based; details: in vivo
Outline: (§1)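 In SK-OV-3 xenografted Balb/c nude mice dosed 50 mg/kg intraperitoneally in 5% DMSO/olive oil every two days, three times, organs were collected and examined after H&E staining.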

MDA-MB-231 = test: Antiproliferative activity against human MDA-MB-231 cells after 72 hrs by CCK8 assay; format: functional, cell-based; details: MDA-MB-231, 72 h
Outline: (§2)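 CCK-8 proliferation assay with CA-4 as positive control. IC50 is the concentration giving 50% inhibition of proliferation. Mean ± SEM from three independent experiments.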

SK-OV-3 [3] = test: Inhibition of tubulin assembly in human SKOV3 cells assessed as disorganized microtubule polymerization at 10 to 1000 nM after 24 hrs by DAPI staining based immunofluorescence microscopic method; format: functional, cell-based
Outline: (§3)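 SK-OV-3 cells exposed to DMSO or 10, 100 or 1000 nM for 24 h. Fixed in methanol, stained with FITC anti-β-tubulin antibody, counterstained with DAPI, and imaged by confocal microscopy.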

SK-OV-3 [4] = test: Cell cycle arrest in human SKOV3 cells assessed as accumulation at G2/M phase at 160 nM after 24 hrs by propidium iodide staining based flow cytometry (reference value: 14.12%)
[5] = Terminal half life in C57 mouse at 50 mg/kg, ip administered as single dose by LC-MS/MS analysis; format: ADME, organism-based; details: in vivo, read-out: beta t1/2 (converted)
Outline: (§4)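 Male C57 mice, one intraperitoneal dose. Blood drawn from submaxillary vein at 0, 5, 15, 30 min and 1, 2, 4, 8, 12, 24 h. Plasma measured by LC/MS/MS in MRM mode with CA-4 as internal standard. Calibration by weighted linear regression over 0.01–500 ng/mL. Parameters obtained by non-compartmental analysis.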

SK-OV-3 [6] = test: Antitumor activity against human SKOV3 cells xenografted in Balb/c mouse assessed as reduction in tumor growth at 50 mg/kg, ip administered every two days for three times measured every 3 to 4 days relative to control; format: functional; design: scale not given: the % may be the effect or the level left
Outline: (§5)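 Six-week-old Balb/c nude mice given subcutaneous SK-OV-3 cells in the back. Randomised into three groups at about 200 mm3 tumour size. Dosed 50 mg/kg intraperitoneally in 5% DMSO/olive oil every two days, three times; vehicle group as control. Tumour volume and body weight tracked; six animals per group, mean ± SEM, t-test.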

Mus musculus [7] = test: Area under the first moment curve (0 to 24 hrs) in C57 mouse at 50 mg/kg, ip administered as single dose by LC-MS/MS analysis; format: ADME, organism-based; details: in vivo; outline: as §4
SK-OV-3 [8] = test: Induction of apoptosis in human SKOV3 cells assessed as early apoptotic cells at 40 nM after 48 hrs by Annexin-V-FITC/propidium iodide staining based flow cytometry (reference value: 0.97%); format: functional
SK-OV-3 [9] = test: Induction of apoptosis in human SKOV3 cells assessed as necrotic cells at 40 nM after 48 hrs by Annexin-V-FITC/propidium iodide staining based flow cytometry (reference value: 0.67%); format: functional
SK-OV-3 [10] = test: Cell cycle arrest in human SKOV3 cells assessed as accumulation at G2/M phase at 40 nM after 24 hrs by propidium iodide staining based flow cytometry (reference value: 24.99%); format: functional
Outline: (§6)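 SK-OV-3 cells exposed to 40, 80 or 160 nM for 24 h, with untreated cells as control. Stained with PI and analysed by flow cytometry for phase distribution. Mean ± SEM of three independent experiments; t-test against control.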

[11] = Tmax in C57 mouse at 50 mg/kg, ip administered as single dose by LC-MS/MS analysis; format: ADME, organism-based; details: in vivo; outline: as §4
[12] = Mean residence time in C57 mouse at 50 mg/kg, ip administered as single dose by LC-MS/MS analysis; format: ADME, organism-based; details: in vivo; outline: as §4
SK-OV-3 [13] = test: Antimigratory activity against human SKOV3 cells assessed as wound closure at 160 nM after 24 hrs by microscopy based scratch wound assay (reference value: 79.5 +/- 2.8%); format: functional
SK-OV-3 [14] = test: Antimigratory activity against human SKOV3 cells assessed as number of migrated cells at 25 nM after 24 hrs by crystal violet staining based transwell migration assay (reference value: 49.3 to 50.7); format: functional
Mus musculus [15] = test: Toxicity in Balb/c mouse xenografted with human SKOV3 cells assessed as body weight loss at 50 mg/kg, ip administered every two days for three times measured during compound dosing; format: organism-based; details: in vivo; outline: as §5
SK-OV-3 [16] = test: Induction of apoptosis in human SKOV3 cells assessed as live cells at 80 nM after 48 hrs by Annexin-V-FITC/propidium iodide staining based flow cytometry (reference value: 94.43%); format: functional
SK-OV-3 [17] = test: Cell cycle arrest in human SKOV3 cells assessed as accumulation at S phase at 80 nM after 24 hrs by propidium iodide staining based flow cytometry (reference value: 18.09%); format: functional; outline: as §6
SK-OV-3 [18] = test: Inhibition of tubulin assembly in human SKOV3 cells assessed as disorganized spindle formation at 10 to 1000 nM after 24 hrs by DAPI staining based immunofluorescence microscopic method; format: functional, cell-based; outline: as §3
[19] = AUC (0 to 24 hrs) in C57 mouse at 50 mg/kg, ip administered as single dose by LC-MS/MS analysis; format: ADME, organism-based; design: dose 50 mg/kg, time < 24 hr, route intraperitoneal; details: in vivo; outline: as §4
[20] = AUC (0 to infinity) in C57 mouse at 50 mg/kg, ip administered as single dose by LC-MS/MS analysis; format: ADME, organism-based; design: dose 50 mg/kg, time infinity, route intraperitoneal; details: in vivo; outline: as §4
Mus musculus [21] = test: Toxicity in Balb/c mouse xenografted with human SKOV3 cells assessed as pathological changes in heart at 50 mg/kg, ip administered every two days for three times by hematoxylin and eosin staining based assay; format: organism-based; details: in vivo; outline: as §1
SK-OV-3 [22] = test: Induction of apoptosis in human SKOV3 cells assessed as live cells at 160 nM after 48 hrs by Annexin-V-FITC/propidium iodide staining based flow cytometry (reference value: 94.43%); format: functional
SK-OV-3 [23] = test: Cell cycle arrest in human SKOV3 cells assessed as accumulation at G0/G1 phase at 40 nM after 24 hrs by propidium iodide staining based flow cytometry (reference value: 67.79%); format: functional; outline: as §6
SK-OV-3 [24] = test: Cell cycle arrest in human SKOV3 cells assessed as accumulation at G0/G1 phase at 80 nM after 24 hrs by propidium iodide staining based flow cytometry (reference value: 67.79%); format: functional; outline: as §6
MCF7 = test: Antiproliferative activity against human MCF7 cells after 72 hrs by CCK8 assay; format: functional, cell-based; details: MCF7, 72 h; outline: as §2
SK-OV-3 [25] = test: Induction of apoptosis in human SKOV3 cells assessed as live cells at 40 nM after 48 hrs by Annexin-V-FITC/propidium iodide staining based flow cytometry (reference value: 94.43%); format: functional
SK-OV-3 [26] = test: Induction of apoptosis in human SKOV3 cells assessed as necrotic cells at 80 nM after 48 hrs by Annexin-V-FITC/propidium iodide staining based flow cytometry (reference value: 0.67%); format: functional

CCOc1ccc(-c2cn(C)nc2-c2cc(OC)c(OC)c(OC)c2)cc1
Activity (Mus musculus [1]): Non-Toxic | Activity (Mus musculus [2]): Non-Toxic | IC50 (MDA-MB-231): 31 nM | inhibition (SK-OV-3 [3]): Active | Activity (SK-OV-3 [4]): 65.79% | half-life [5]: 1.67 h | Activity (SK-OV-3 [6]): 62.8% | AUMC (Mus musculus [7]): 1498 hr.hr.ng/ml | Activity (SK-OV-3 [8]): 1.35% | Activity (SK-OV-3 [9]): 0.97% | Activity (SK-OV-3 [10]): 24.6% | Tmax [11]: 0.25 h | MRT [12]: 1.51 h | Activity (SK-OV-3 [13]): 32.1% | Activity (SK-OV-3 [14]): 27.3 | Activity (Mus musculus [15]): Non-Toxic | Activity (SK-OV-3 [16]): 73.56% | Activity (SK-OV-3 [17]): 24.15% | inhibition (SK-OV-3 [18]): Active | AUC(0-t) at 24 h [19]: 1140 ng·h/mL | AUC(0-inf) [20]: 1170 ng·h/mL | Activity (Mus musculus [21]): Non-Toxic | Activity (SK-OV-3 [22]): 41.9% | Activity (SK-OV-3 [23]): 54.42% | Activity (SK-OV-3 [24]): 41.2% | IC50 (MCF7): 35.4 nM | Activity (SK-OV-3 [25]): 91.03% | Activity (SK-OV-3 [26]): 2.72%
